{
  "source": "ChEMBL document CHEMBL4715756",
  "about": "“Nitrotriazole-based acetamides and propanamides with broad spectrum antitrypanosomal activity” (Eur J Med Chem, 2016)",
  "key": {"[1]": {"experiment": "in vitro", "conditions": "rat"}, "[2]": {"experiment": "Dissociation constant, pKa of the compound"}, "[3]": {"experiment": "in vitro", "conditions": "rat, L6 cells versus Trypanosoma cruzi Tulahuen C4"}, "[4]": {"system": "Trypanosoma cruzi", "experiment": "Trypanocidal activity against Trypanosoma cruzi Tulahuen C4 amastigotes infected in rat L6 cells in vitro"}, "[5]": {"experiment": "in vitro", "conditions": "rat, L6 cells versus Leishmania donovani MHOM/ET/67/L82"}, "[6]": {"system": "Trypanosoma brucei rhodesiense", "experiment": "Substrate activity at Trypanosoma brucei rhodesiense recombinant His-tagged type 1 nitroreductase assessed as enzyme specific activity using NADH at 100 uM by spectrophotometrically", "in_short": "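Purified recombinant his-tagged TbNTR. Each nitrotriazole substrate at 100 µM with NADH 100 µM. NADH oxidation followed spectrophotometrically at 340 nm. Specific activity given as nmol NADH oxidized min^-1 mg^-1 protein, mean of three experiments ± SD.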"}, "[7]": {"system": "Trypanosoma cruzi", "experiment": "Anti-chagasic activity against Trypanosoma cruzi Brazil trypomastigotes expressing firefly luciferase infected in BALB/c mouse assessed as reduction in parasitemia at 15 mg/kg/day, ip measured after 10 days by bioluminescence assay", "format": "functional, organism-based", "conditions": "time 10.0 day"}, "[8]": {"system": "Trypanosoma cruzi", "experiment": "Anti-chagasic activity against Trypanosoma cruzi Brazil trypomastigotes expressing firefly luciferase infected in BALB/c mouse assessed as reduction in parasitemia at 15 mg/kg/day, ip measured after 5 days by bioluminescence assay", "format": "functional, organism-based", "conditions": "time 5.0 day"}, "[9]": {"experiment": "Toxicity in Trypanosoma cruzi Brazil trypomastigotes expressing firefly luciferase infected BALB/c mouse assessed toxic symptoms at 15 mg/kg, ip measured after 5 to 10 days", "format": "organism-based", "conditions": "in vivo, time 5-10 day", "in_short": "(§1)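 Same infected Balb/c model: luciferase T. cruzi, 10^5 trypomastigotes. Daily i.p. dosing for 10 days from day 4 post infection at 13 or 15 mg/kg/day, in 2% methylcellulose + 0.5% Tween 80, 5 mice/group. Mice observed for general health and deaths over the treatment period.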"}, "[10]": {"experiment": "Toxicity in Trypanosoma cruzi Brazil trypomastigotes expressing firefly luciferase infected BALB/c mouse assessed as healthy appearance at 13 mg/kg, ip measured after 5 to 10 days", "format": "organism-based", "conditions": "in vivo, time 5-10 day", "in_short": "(§2)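 Balb/c mice, 5 weeks old, infected with 10^5 luciferase-expressing Brazil-strain T. cruzi trypomastigotes. From 4 days post-infection, mice were dosed i.p. at 13 mg/kg/day for 10 days in 2% methylcellulose + 0.5% Tween 80 vehicle, 5 mice/group. Animals were observed over treatment, with imaging after 5 and 10 days of dosing.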"}, "[11]": {"experiment": "Toxicity in Trypanosoma cruzi Brazil trypomastigotes expressing firefly luciferase infected BALB/c mouse assessed mortality at 13 mg/kg, ip measured after 5 to 10 days", "format": "organism-based", "conditions": "in vivo, time 5-10 day", "in_short": "as §2"}, "[12]": {"system": "Trypanosoma cruzi", "experiment": "Anti-chagasic activity against Trypanosoma cruzi Brazil trypomastigotes expressing firefly luciferase infected in BALB/c mouse assessed as reduction in parasitemia at 13 mg/kg/day, ip measured after 5 days by bioluminescence assay", "format": "functional, organism-based", "conditions": "time 5.0 day"}, "[13]": {"system": "Trypanosoma cruzi", "experiment": "Anti-chagasic activity against Trypanosoma cruzi Brazil trypomastigotes expressing firefly luciferase infected in BALB/c mouse assessed as reduction in parasitemia at 13 mg/kg/day, ip measured after 10 days by bioluminescence assay", "format": "functional, organism-based", "conditions": "time 10.0 day"}, "[14]": {"experiment": "Toxicity in Trypanosoma cruzi Brazil trypomastigotes expressing firefly luciferase infected BALB/c mouse assessed toxic symptoms at 13 mg/kg, ip measured after 5 to 10 days", "format": "organism-based", "conditions": "in vivo, time 5-10 day", "in_short": "as §1"}},
  "note": "Calls of active or inactive are those of the source. The calls are words filed in the database; no cut-off is given here.",
  "data": [
    {"compound": "N#Cc1ccc(-c2ccc(NC(=O)Cn3cnc([N+](=O)[O-])n3)cc2)cc1", "values": [
      {"measurement": "selectivity ratio", "setting": "[1]", "value": 490},
      {"measurement": "pKa", "setting": "[2]", "value": 13.2},
      {"measurement": "selectivity ratio", "setting": "[3]", "value": 1190},
      {"measurement": "IC50", "setting": "[4]", "value": 138, "unit": "nM"}
    ]},
    {"compound": "CN(C(=O)Cn1cnc([N+](=O)[O-])n1)c1ccc(C(F)(F)F)cc1", "values": [
      {"measurement": "selectivity ratio", "setting": "[1]", "value": 6.8},
      {"measurement": "selectivity ratio", "setting": "[5]", "value": 6.8}
    ]},
    {"compound": "O=C(CCn1cnc([N+](=O)[O-])n1)Nc1cccc(OCc2ccccc2)c1", "values": [
      {"measurement": "pKa", "setting": "[2]", "value": 14},
      {"measurement": "Activity", "setting": "[6]", "value": "Active"}
    ]},
    {"compound": "CN(C(=O)Cn1ccnc1[N+](=O)[O-])c1ccc(C(F)(F)F)cc1", "values": [
      {"measurement": "selectivity ratio", "setting": "[3]", "value": 3.8}
    ]},
    {"compound": "O=C(Cn1cnc([N+](=O)[O-])n1)Nc1ccc(Oc2ccc(F)cc2)cc1", "values": [
      {"measurement": "selectivity ratio", "setting": "[1]", "value": 35},
      {"measurement": "pKa", "setting": "[2]", "value": 13.6}
    ]},
    {"compound": "O=C(Cn1ccnc1[N+](=O)[O-])NCc1ccccc1", "values": [
      {"measurement": "Activity", "setting": "[7]", "value": "Active"},
      {"measurement": "Activity", "setting": "[8]", "value": "Active"}
    ]},
    {"compound": "O=C(CCn1cnc([N+](=O)[O-])n1)Nc1cc(-c2ccc(Cl)cc2)no1", "values": [
      {"measurement": "pKa", "setting": "[2]", "value": 9.14},
      {"measurement": "Activity", "setting": "[6]", "value": "Active"}
    ]},
    {"compound": "O=C(Cn1cnc([N+](=O)[O-])n1)Nc1ccc(Oc2ccc(Cl)cc2)cc1", "values": [
      {"measurement": "selectivity ratio", "setting": "[1]", "value": 22},
      {"measurement": "pKa", "setting": "[2]", "value": 13.6},
      {"measurement": "IC50", "setting": "[4]", "value": 8, "unit": "nM"}
    ]},
    {"compound": "N#Cc1ccc(-c2ccc(NC(=O)CCn3cnc([N+](=O)[O-])n3)cc2)cc1", "values": [
      {"measurement": "Activity", "setting": "[9]", "value": "Non-Toxic"},
      {"measurement": "Activity", "setting": "[7]", "value": "Active"},
      {"measurement": "pKa", "setting": "[2]", "value": 14.1},
      {"measurement": "Activity", "setting": "[8]", "value": "Active"}
    ]},
    {"compound": "O=C(Cn1cnc([N+](=O)[O-])n1)Nc1cc(-c2ccc(F)cc2)on1", "values": [
      {"measurement": "pKa", "setting": "[2]", "value": 11},
      {"measurement": "Activity", "setting": "[6]", "value": "Active"}
    ]},
    {"compound": "O=C(Cn1cnc([N+](=O)[O-])n1)Nc1cccc(OCc2ccccc2)c1", "values": [
      {"measurement": "selectivity ratio", "setting": "[1]", "value": 14.1},
      {"measurement": "pKa", "setting": "[2]", "value": 12.8},
      {"measurement": "selectivity ratio", "setting": "[5]", "value": 20.3},
      {"measurement": "selectivity ratio", "setting": "[3]", "value": 575},
      {"measurement": "IC50", "setting": "[4]", "value": 119, "unit": "nM"}
    ]},
    {"compound": "O=C(CCn1cnc([N+](=O)[O-])n1)Nc1ccc(Oc2ccc(Cl)cc2)cc1", "values": [
      {"measurement": "pKa", "setting": "[2]", "value": 14.5},
      {"measurement": "Activity", "setting": "[6]", "value": "Active"},
      {"measurement": "selectivity ratio", "setting": "[5]", "value": 15},
      {"measurement": "Activity", "setting": "[10]", "value": "Toxic"},
      {"measurement": "Activity", "setting": "[11]", "value": "Non-Toxic"},
      {"measurement": "Activity", "setting": "[12]", "value": "Active"},
      {"measurement": "Activity", "setting": "[13]", "value": "Active"}
    ]},
    {"compound": "O=C(Cn1cnc([N+](=O)[O-])n1)NCc1ccc(C(F)(F)F)cc1", "values": [
      {"measurement": "selectivity ratio", "setting": "[1]", "value": 20},
      {"measurement": "pKa", "setting": "[2]", "value": 12.7},
      {"measurement": "selectivity ratio", "setting": "[5]", "value": 12},
      {"measurement": "selectivity ratio", "setting": "[3]", "value": 133}
    ]},
    {"compound": "O=C(CCn1cnc([N+](=O)[O-])n1)Nc1ccc(Oc2ccc(F)cc2)cc1", "values": [
      {"measurement": "Activity", "setting": "[14]", "value": "Non-Toxic"},
      {"measurement": "pKa", "setting": "[2]", "value": 14.5},
      {"measurement": "Activity", "setting": "[6]", "value": "Active"},
      {"measurement": "Activity", "setting": "[12]", "value": "Active"},
      {"measurement": "Activity", "setting": "[13]", "value": "Active"}
    ]},
    {"compound": "O=C(CCn1cnc([N+](=O)[O-])n1)Nc1cccc(-c2ccccc2)c1", "values": [
      {"measurement": "pKa", "setting": "[2]", "value": 14},
      {"measurement": "Activity", "setting": "[6]", "value": "Active"}
    ]},
    {"compound": "O=C(Cn1cnc([N+](=O)[O-])n1)Nc1ccc(Oc2ccccc2)cc1", "values": [
      {"measurement": "selectivity ratio", "setting": "[1]", "value": 34},
      {"measurement": "pKa", "setting": "[2]", "value": 13.3}
    ]},
    {"compound": "O=C(CCn1cnc([N+](=O)[O-])n1)Nc1cc(-c2ccc(F)cc2)on1", "values": [
      {"measurement": "selectivity ratio", "setting": "[1]", "value": "> 201"},
      {"measurement": "pKa", "setting": "[2]", "value": 11.2}
    ]},
    {"compound": "O=C(CCn1cnc([N+](=O)[O-])n1)Nc1ccc(Oc2ccccc2)cc1", "values": [
      {"measurement": "pKa", "setting": "[2]", "value": 14.5},
      {"measurement": "Activity", "setting": "[6]", "value": "Active"},
      {"measurement": "selectivity ratio", "setting": "[5]", "value": 13.5}
    ]},
    {"compound": "O=C(Cn1cnc([N+](=O)[O-])n1)Nc1cc(-c2ccc(Cl)cc2)no1", "values": [
      {"measurement": "Activity", "setting": "[6]", "value": "Active"}
    ]},
    {"compound": "O=C(Cn1cnc([N+](=O)[O-])n1)Nc1cccc(-c2ccccc2)c1", "values": [
      {"measurement": "IC50", "setting": "[4]", "value": 179, "unit": "nM"}
    ]}
  ]
}
